According to paper PMC9350900 (ACS chemical neuroscience, 2021):
Like-named read-outs stand apart in the source and are kept apart here.

Columns and labels:
[1] = Baseline dynamic PET imaging in non-human primate; type: in vivo, rhesus monkey (Macaca mulatta); conditions: rhesus monkey, i.v. 185 MBq
Summary of the method: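 Rhesus monkey sedated with ketamine (15 mg/kg i.m.) plus glycopyrrolate (0.01 mg/kg i.m.), intubated, and kept under isoflurane (0.5–2.0%) in 40% oxygen/air. CT scan for attenuation correction. The [18F] tracer (185 MBq, <1.0 microgram mass) was given as a slow i.v. bolus (~20 s) with saline flush. Dynamic 90-min scan in 27 frames, FBP-reconstructed with full corrections. Whole-brain ROI time-activity curve in SUV.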

[2] = Lipophilicity by shake-flask method; type: physicochemical; conditions: 1-octanol
[3] = Dynamic PET imaging in healthy rats; type: in vivo, rat
Summary of the method: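 Two healthy Sprague-Dawley rats, 3 months old (male 358 g, female 241 g), injected i.v. with 15.5 and 16.5 MBq of the [18F] tracer (Am 19 and 8 GBq/μmol). 120-min dynamic PET/MRI in 39 frames, FBP with Hann filter. Decay-corrected, without attenuation or scatter correction. Whole-brain TAC from MR template atlas; SUV normalised to injected activity and body weight.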

[4] = Dynamic PET imaging in wild-type mice; type: in vivo, mouse; conditions: wt male mice
Summary of the method: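 Three male C57BL/6 mice (7.5 months, 29–32 g) given an i.v. bolus of the [18F] tracer (9.1 ± 1.1 MBq; Am 18 ± 10 GBq/μmol). 60-min dynamic PET/MRI in 33 frames, FBP reconstruction. Decay-corrected, no attenuation or scatter correction. Whole-brain TAC via MR template atlas; SUV = regional radioactivity normalised to injected activity and body weight.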

[5] = Radiometabolite analysis of blood samples in non-human primate; type: in vivo, rhesus monkey (Macaca mulatta); conditions: rhesus monkey blood, 10 min
Summary of the method: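 Anesthetised rhesus monkey given 185 MBq of the [18F] tracer as an i.v. bolus. Venous blood (~3 mL) drawn via saphenous catheter at 2, 10, 30, 45 and 90 min post-injection. Samples analysed by radio-HPLC for radiolabelled metabolites and the time-varying fraction of unmetabolized parent tracer.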

P-glycoprotein = P-glycoprotein (Homo sapiens, UniProt P08183); conditions: MDCK-MDR1
P-glycoprotein, sequence (P08183 whole entry): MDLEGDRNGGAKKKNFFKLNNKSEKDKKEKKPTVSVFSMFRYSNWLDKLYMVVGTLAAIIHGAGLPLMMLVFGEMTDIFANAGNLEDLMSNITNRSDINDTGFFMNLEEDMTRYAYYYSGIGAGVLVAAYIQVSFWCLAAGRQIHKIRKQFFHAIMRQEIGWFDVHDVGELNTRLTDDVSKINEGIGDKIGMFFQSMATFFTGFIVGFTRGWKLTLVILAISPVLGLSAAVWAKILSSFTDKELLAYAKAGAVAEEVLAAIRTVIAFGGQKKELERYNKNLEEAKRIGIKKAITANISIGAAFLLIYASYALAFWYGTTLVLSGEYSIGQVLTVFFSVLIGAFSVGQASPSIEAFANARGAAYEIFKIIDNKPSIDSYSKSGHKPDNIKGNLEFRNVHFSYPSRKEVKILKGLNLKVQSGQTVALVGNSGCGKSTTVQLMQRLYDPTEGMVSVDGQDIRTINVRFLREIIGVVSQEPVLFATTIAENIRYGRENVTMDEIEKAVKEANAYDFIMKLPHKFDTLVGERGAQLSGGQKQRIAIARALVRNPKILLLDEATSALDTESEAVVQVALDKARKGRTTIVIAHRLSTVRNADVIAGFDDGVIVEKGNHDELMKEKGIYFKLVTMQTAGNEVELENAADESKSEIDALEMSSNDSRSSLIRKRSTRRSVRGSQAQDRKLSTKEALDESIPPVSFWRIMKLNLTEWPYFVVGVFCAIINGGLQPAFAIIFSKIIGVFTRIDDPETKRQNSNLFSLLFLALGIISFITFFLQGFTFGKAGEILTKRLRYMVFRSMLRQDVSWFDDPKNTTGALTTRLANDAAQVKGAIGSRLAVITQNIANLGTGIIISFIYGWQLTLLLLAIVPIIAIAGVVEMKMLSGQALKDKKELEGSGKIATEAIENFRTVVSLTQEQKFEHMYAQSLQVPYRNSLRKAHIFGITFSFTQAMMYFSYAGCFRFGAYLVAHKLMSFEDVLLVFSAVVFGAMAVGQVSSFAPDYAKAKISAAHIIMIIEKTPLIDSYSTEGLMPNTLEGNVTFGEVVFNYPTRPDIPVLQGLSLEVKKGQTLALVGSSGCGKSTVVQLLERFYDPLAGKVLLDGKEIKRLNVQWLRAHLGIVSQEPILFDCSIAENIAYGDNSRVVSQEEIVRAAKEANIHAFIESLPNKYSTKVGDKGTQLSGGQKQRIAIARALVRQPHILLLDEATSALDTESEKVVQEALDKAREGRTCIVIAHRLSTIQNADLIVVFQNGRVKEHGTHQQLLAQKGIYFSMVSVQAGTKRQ

[6] = type: in vitro ADME; conditions: human
[7] = test system: 93 CNS receptors and enzymes, including MAO-A and MAO-B; assay: Off-target selectivity screen; type: binding; conditions: 93 proteins including MAO-A and MAO-B, 1.0 μM
[8] = type: in vitro ADME; conditions: rat
[9] = biological target: T1, melatonin binding site (MT3 (ML2)) on quinone dehydrogenase 2 (Mesocricetus auratus, UniProt A0ABM2YAB8); assay: Off-target selectivity screen; conditions: 1.0 μM, specific radioligand
T1 sequence (A0ABM2YAB8 1-231): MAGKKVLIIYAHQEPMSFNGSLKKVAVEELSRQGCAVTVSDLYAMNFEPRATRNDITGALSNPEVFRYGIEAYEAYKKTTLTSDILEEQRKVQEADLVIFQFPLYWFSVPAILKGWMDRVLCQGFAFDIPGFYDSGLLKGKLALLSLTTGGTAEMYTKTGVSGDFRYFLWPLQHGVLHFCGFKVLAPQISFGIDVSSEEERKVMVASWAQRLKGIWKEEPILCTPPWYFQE

[10] = rat
[11] = human

Compound | peak brain activity [1] [SUV] | time to peak brain activity [1] [min] | brain activity after 25 min ([1]; after 25 min) | logD7.4 [2] | maximum radioactivity in whole brain ([3]; i.v. 15.5 and 16.5 MBq) [SUV] | whole brain radioactivity after 30 min ([3]; i.v., after 30 min) | maximum radioactivity in whole brain ([4]; i.v. bolus 9.1 ± 1.1 MBq) [SUV] | whole brain radioactivity after 30 min ([4]; i.v., after 30 min) | fraction of unmetabolized parent [5] [%] | efflux ratio (B-A/A-B) (P-glycoprotein) | stability in liver microsomes [6] [mL/min/kg] | affinity for off-targets [7] | stability in liver microsomes [8] [mL/min/kg] | interaction with off-target [9] | free fraction in blood plasma [10] [%] | free fraction in blood plasma [11] [%]
OCC1CCN(c2ccc(-c3cc4cc(O)ccc4[nH]3)c([18F])n2)CC1 [[^18F]CBD-2115] | 0.65 | ≤ 2 | below 0.2 SUV | 2.99 ± 0.15 | 0.5 | below 0.1 SUV | 0.66 | below 0.1 SUV | 45 | – | – | – | – | – | – | –
OCC1CCN(c2ccc(-c3cc4cc(O)ccc4[nH]3)c(F)n2)CC1 [CBD-2115] | – | – | – | – | – | – | – | – | – | 0.98 | 8.56 | no significant affinity | 63.84 | specific interaction | 2.85 | 2.70
